Among the data in ChEMBL document CHEMBL1149231, “2,5-Dihydropyrazolo[4,3-c]pyridin-3-ones: functionally selective benzodiazepine binding site ligands on the GABAA receptor” (Bioorg Med Chem Lett, 2004) are Efficacy and Ki values, retold here.

What all share (type): cell-based
The target in assay [1] is T1, GABA-A receptor; alpha-3/beta-3/gamma-2 (Homo sapiens) (UniProt P18507+P28472+P34903). Briefly: Efficacy against human GABA-A receptor alpha-3-beta-3-gamma-2 subunits expressed in L(tk-) cells by whole-cell patch-clamp. A digest of the protocol: (§1)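 Whole-cell patch-clamp of L(tk-) cells stably expressing cloned human α1β3γ2, α2β3γ2 or α3β3γ2 receptors; full concentration-effect curves built; means ± SEM, n = 3-7.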

Assay [2] addresses T2, GABA-A receptor; alpha-1/beta-3/gamma-2 (Homo sapiens, UniProt P14867+P18507+P28472).
T2 sequence (P14867 whole entry): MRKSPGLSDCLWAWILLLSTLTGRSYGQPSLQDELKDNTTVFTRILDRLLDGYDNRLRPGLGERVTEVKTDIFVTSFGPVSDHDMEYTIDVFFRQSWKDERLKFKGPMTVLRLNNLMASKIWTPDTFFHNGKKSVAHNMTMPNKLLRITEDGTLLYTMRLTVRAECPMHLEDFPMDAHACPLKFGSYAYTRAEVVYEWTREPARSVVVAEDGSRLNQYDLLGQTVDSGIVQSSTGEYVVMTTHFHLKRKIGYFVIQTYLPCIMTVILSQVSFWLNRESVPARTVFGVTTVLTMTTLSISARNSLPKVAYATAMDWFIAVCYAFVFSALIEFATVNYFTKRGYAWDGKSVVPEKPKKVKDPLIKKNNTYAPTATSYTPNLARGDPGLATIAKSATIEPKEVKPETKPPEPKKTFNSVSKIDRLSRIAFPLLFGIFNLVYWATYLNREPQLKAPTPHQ
T2 sequence (P18507 whole entry): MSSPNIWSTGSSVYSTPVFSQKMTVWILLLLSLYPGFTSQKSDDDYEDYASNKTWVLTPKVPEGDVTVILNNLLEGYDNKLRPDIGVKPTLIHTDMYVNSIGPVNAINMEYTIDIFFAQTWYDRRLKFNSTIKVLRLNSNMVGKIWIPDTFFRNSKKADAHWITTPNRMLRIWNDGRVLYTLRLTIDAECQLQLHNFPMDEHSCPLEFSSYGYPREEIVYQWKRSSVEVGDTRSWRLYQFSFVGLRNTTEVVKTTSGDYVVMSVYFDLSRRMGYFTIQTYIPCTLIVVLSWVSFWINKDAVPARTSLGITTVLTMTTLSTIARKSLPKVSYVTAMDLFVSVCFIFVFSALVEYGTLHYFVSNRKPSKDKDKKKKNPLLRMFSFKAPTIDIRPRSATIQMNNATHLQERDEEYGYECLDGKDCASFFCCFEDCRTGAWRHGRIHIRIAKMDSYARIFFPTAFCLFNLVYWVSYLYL
T2 sequence (P28472 whole entry): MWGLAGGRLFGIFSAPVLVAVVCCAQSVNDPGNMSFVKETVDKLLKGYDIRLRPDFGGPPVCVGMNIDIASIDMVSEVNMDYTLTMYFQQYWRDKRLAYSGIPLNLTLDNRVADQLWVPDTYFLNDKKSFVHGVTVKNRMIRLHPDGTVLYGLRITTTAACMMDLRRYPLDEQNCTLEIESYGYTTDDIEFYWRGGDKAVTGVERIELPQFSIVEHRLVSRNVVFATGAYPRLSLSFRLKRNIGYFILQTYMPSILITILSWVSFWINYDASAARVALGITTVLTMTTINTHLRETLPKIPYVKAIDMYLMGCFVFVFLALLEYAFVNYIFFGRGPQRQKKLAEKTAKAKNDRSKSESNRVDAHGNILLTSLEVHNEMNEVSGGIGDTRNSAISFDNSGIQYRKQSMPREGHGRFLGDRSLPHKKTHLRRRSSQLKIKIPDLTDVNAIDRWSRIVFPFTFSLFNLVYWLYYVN
Briefly: In vitro binding affinity against gamma-aminobutyric acid A receptor, alpha 1 expressed in L(tk) cells by displacement of [3H]Ro-151788. Summed up: (§2)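 Binding to cloned human α1β3γ2, α2β3γ2 or α3β3γ2 receptors stably expressed in L(tk-) cells, measured as displacement of [3H]Ro15-1788; means ± SEM, n = 3-7.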

The target in assay [3] is T3, GABA-A receptor; alpha-1/beta-3/gamma-2 (Homo sapiens) (UniProt P14867+P18507+P28472). Briefly: Efficacy was determined against gamma-aminobutyric acid A receptor, alpha 1 expressed in Xenopus oocytes. The conditions noted are these: Oocyte. A digest of the protocol: (§3)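 Cloned human α1β3γ2, α2β3γ2 or α3β3γ2 receptors transiently expressed in Xenopus oocytes; two-electrode voltage clamp; modulation of GABA EC20 current by a single test-compound concentration (nM, given per value); means ± SEM, n = 3-7.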

Assay [4] concerns the target T1, GABA-A receptor; alpha-3/beta-3/gamma-2 (Homo sapiens). Briefly: Efficacy was determined against Gamma-aminobutyric acid A receptor, alpha 3 expressed in Xenopus oocytes. The conditions noted are these: Oocyte. Summed up:
as §3

Assay [5] addresses T3, GABA-A receptor; alpha-1/beta-3/gamma-2 (Homo sapiens). The assay can be described thus: Efficacy against human GABA-A receptor alpha-1-beta-3-gamma-2 subunits expressed in L(tk-) cells by whole-cell patch-clamp. A digest of the protocol:
as §1

The target in assay [6] is T4, GABA-A receptor; alpha-3/beta-3/gamma-2 (Homo sapiens, UniProt P18507+P28472+P34903).
T4 sequence (P18507 whole entry): T2 sequence (P18507 whole entry)
T4 sequence (P28472 whole entry): T2 sequence (P28472 whole entry)
T4 sequence (P34903 whole entry): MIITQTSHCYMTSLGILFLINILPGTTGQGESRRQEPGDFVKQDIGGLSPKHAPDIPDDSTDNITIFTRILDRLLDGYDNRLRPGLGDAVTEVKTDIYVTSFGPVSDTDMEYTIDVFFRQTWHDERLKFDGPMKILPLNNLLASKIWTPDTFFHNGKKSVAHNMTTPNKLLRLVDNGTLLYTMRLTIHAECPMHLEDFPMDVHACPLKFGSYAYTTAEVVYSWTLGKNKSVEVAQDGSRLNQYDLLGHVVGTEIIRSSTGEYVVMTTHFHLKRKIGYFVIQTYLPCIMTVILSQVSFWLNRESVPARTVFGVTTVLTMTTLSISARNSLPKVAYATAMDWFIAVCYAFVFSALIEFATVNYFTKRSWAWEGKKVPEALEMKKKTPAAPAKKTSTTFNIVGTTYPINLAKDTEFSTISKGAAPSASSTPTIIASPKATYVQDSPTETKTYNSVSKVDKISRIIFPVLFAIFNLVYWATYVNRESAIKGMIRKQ
Briefly: In vitro displacement of [3H]Ro-151788 from human GABA-A receptor alpha-3-beta-3-gamma-2 subunits expressed in L(tk-) cells. Summed up: as §2

The target in assay [7] is T4, GABA-A receptor; alpha-3/beta-3/gamma-2. The assay can be described thus: In vitro binding affinity against Gamma-aminobutyric acid A receptor, alpha 3 expressed in L(tk) cells by displacement of [3H]Ro-151788. A digest of the protocol: as §2
Assay [8] has as its target T5, GABA-A receptor; alpha-2/beta-3/gamma-2 (Homo sapiens) (UniProt P18507+P28472+P47869). Briefly: Efficacy against human GABA-A receptor alpha-2-beta-3-gamma-2 subunits expressed in L(tk-) cells by whole-cell patch-clamp. A digest of the protocol: as §1
The target of assay [9] is T5, GABA-A receptor; alpha-2/beta-3/gamma-2 (Homo sapiens). Briefly: Efficacy relative to GABA EC20 against human GABA-A receptor alpha-2-beta-3-gamma-2 subunits expressed in Xenopus oocytes. The conditions noted are these: Oocyte. A digest of the protocol:
as §3

In assay [10] the target is T6, GABA-A receptor; alpha-2/beta-3/gamma-2 (Homo sapiens, UniProt P18507+P28472+P47869).
T6 sequence (P18507 whole entry): T2 sequence (P18507 whole entry)
T6 sequence (P28472 whole entry): T2 sequence (P28472 whole entry)
T6 sequence (P47869 whole entry): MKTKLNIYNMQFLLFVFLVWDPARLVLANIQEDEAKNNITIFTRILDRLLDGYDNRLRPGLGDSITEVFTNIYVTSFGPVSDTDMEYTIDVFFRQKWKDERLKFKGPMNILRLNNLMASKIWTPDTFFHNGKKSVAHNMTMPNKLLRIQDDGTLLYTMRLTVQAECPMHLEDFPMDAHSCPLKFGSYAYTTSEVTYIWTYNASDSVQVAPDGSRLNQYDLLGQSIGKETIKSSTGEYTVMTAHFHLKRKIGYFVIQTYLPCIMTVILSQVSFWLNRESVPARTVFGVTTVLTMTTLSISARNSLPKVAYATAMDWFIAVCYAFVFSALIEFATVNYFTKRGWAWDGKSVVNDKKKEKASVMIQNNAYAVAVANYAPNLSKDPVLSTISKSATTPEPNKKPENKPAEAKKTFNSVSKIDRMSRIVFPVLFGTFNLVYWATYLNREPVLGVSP
Briefly: In vitro displacement of [3H]Ro-151788 from human GABA-A receptor alpha-2-beta-3-gamma-2 subunits expressed in L(tk-) cells. Summed up:
as §2

Consider `Oc1c2cnc3c(c2nn1-c1ccc(OC2CC2)cc1)CCCC3`, for which the Efficacy in assay [1] is 54%; in assay [3], 19%; in assay [4] it was 62%; in [5], -4.3%. Also, the inhibition constant Ki was 1.13 nM in [2] and 2.19 nM in [6].
Regarding `O=C(Cc1cccnc1)N1CCC2N=Cc3c(nn(-c4ccc(Cl)cc4)c3O)C2C1` (centres undefined), the inhibition constant Ki in assay [2] was found to be 3.15 nM; in [7], 5.4 nM. In addition, the values for the Efficacy in assay [3] and in assay [4] were 49% and 2.3%, respectively.
Take `Oc1c2c(nn1-c1ccc(OC(F)F)cc1)C1COCCC1N=C2` (centres undefined): the Ki stood at 1.55 nM in assay [2] and 6.4 nM in [7]. Further, the Efficacy in assay [3] was found to be 11%; in assay [4], 32%.
As to `O=c1c2c[nH]c3c(c-2nn1-c1ccc(Cl)cc1)CCCC3`, the Efficacy was determined as 70% in assay [1]; 12% in assay [3]; 93% in [4]; 17% in assay [5]; 43% in assay [8]; 61% in assay [9]. Moreover, the Ki in assay [2] stood at 0.19 nM; in assay [7] it was 1.03 nM; in [10], 0.77 nM.
In the case of `Oc1c2cnc3c(c2nn1-c1ccc(F)cc1)CCCC3`, the values for the inhibitory constant (Ki) in assay [2] and in assay [7] were 0.29 nM and 0.65 nM, respectively. The Efficacy was -2% in [3] and 33% in [4].
For `COc1ccc(-n2nc3c4c(ncc3c2O)CCCC4)cc1` the same measures were 0.31 nM, 0.61 nM, 15% and 55%.
For `Oc1c2c(nn1-c1ccc(OC(F)F)cc1)C1CSCCC1N=C2` (centres undefined) the same measures were 0.38 nM, 0.89 nM, 9% and 25%.
`Oc1c2cnc3c(c2nn1-c1ccc(OC(F)(F)F)cc1)CCCC3`: the values for the Ki in assay [2] and in [7] were 7.33 nM and 4.7 nM, respectively. The Efficacy worked out at 14% in assay [3] and 35% in assay [4].
Turning to `Oc1c2cnc3c(c2nn1-c1ccc(OC(F)F)cc1)CCCC3`, the Efficacy was 34% in assay [1], 21% in assay [3], 56% in assay [4] and 2% in assay [5]. Also, the results for the Ki in assay [2] and in assay [7] were 1 nM and 2.25 nM, respectively.
On to `Oc1c2cnc3c(c2nn1-c1ccc(OC2CCC2)cc1)CCCC3`, for which the inhibition constant Ki is 1.3 nM in assay [2] and 2.55 nM in [7]. In addition, the Efficacy in [3] stood at 49%; in assay [4], 36%.
As to `Oc1c2c(nn1-c1ccc(Cl)cc1)C1CCCCCC1N=C2` (centres undefined), the values for the inhibitory constant (Ki) in assay [2] and in assay [7] were 1.06 nM and 4.27 nM, respectively. Also, the Efficacy in [3] was found to be 23%; in assay [4] it was 87%.
As to `Oc1c2cnc3c(c2nn1-c1ccccn1)CCCC3`, the figures for the inhibition constant Ki in [2] and in assay [7] were 0.57 nM and 1.14 nM, respectively. Besides, the Efficacy in assay [3] is -39%; in [4], -7%.
For `Oc1c2c(nn1-c1ccc(Cl)cc1)C1CN(CC3CC3)CCC1N=C2` (centres undefined) the same measures were 0.45 nM, 7.45 nM, 111% and 123%.
Take `Oc1c2c(nn1-c1ccc(Cl)cc1)C1CCCC1N=C2` (centres undefined): the Ki in assay [2] is 0.44 nM; in assay [7], 1.12 nM. In addition, the figures for the Efficacy in assay [3] and in assay [4] were 19% and 51%, respectively.
For `Oc1c2c(nn1-c1ccc(Cl)cc1)C1CN(Cc3ccncc3)CCC1N=C2` (centres undefined), the results for the inhibition constant Ki in [2] and in [7] were 0.18 nM and 0.56 nM, respectively. The Efficacy in assay [3] was 131%; in assay [4], 199%.
